High-throughput results: PubChem BioAssay, Sanford-Burnham Center for Chemical Genomics
Compounds with a hit are over-represented: about 3% of the library has one in this group of screens.
UBC13 inh = inhibitors of human UBC13 polyubiquitin chain formation; P61088; hit rate 0.47% among 330,000; TR-FRET; inhibition, % at 20 µM; AID 485273; in the data active = inhibition above about 45%, passing the limit was not always enough
SENP6 inh = inhibitors of human SENP6 protease; Q9GZR1; Recombinant SENP6 catalytic domain, aminoluciferin luminescence; inhibition, % at 10 µM; hit rate 1.8% among 330,000; AID 2599;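 active = inhibition above about 50% at the single tested dose, limit read from the data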
SENP8 block-1 = inhibitors of human SENP8 protease; Q96LD8; purified SENP8, Z-RLRGG-aminoluciferin cleavage, luminescence; inhibition, % at 10 µM; hit rate 1.2% among 330,000; in the data active = inhibition above about 50%
SENP7 inh = SENP7 protease inhibition | recombinant SENP7, Z-RLRGG-aminoluciferin luminescence, 40 min | hit rate 1.5% among 330,000 | AID 434973 | inhibition, % at 5 µM;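 active = inhibition above about 50% at the single test dose, limit read from the data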
Apaf-1 inh = human Apaf-1 inhibition. O14727. inhibition, % at 20 µM. reconstituted apoptosome caspase-3 activity, DEVD-Rh110 fluorescence. hit rate 0.71% among 330,000; active = inhibition of at least 40% at 20 µM
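Material: cell-free apoptosome with Apaf-1, procaspase-3 and caspase-9; Buffer or medium: Hepes pH 7.5 with detergent and BSA; Reagent: cytochrome c trigger plus (Z-DEVD)2-Rh110 caspase-3 substrate; Times: compound with Apaf-1, dATP, procaspase-3 30 min, then 50 min reaction, room temperature; Technique: Rh110 fluorescence intensity.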
SENP8 block-2 = SENP8 (human) protease inhibition; recombinant SENP8, Nedd8 substrate fluorescence; inhibition, % at 20 µM; hit rate 0.64% among 360,000; in the data active = inhibition mostly above about 40%, no sharp cut-off; inactive = mostly below about 27%
SENP8 conf = human SENP8 inhibition, confirmed; shares compounds with SENP7 inh; Recombinant SENP8, Z-RLRGG-aminoluciferin luminescence, 60 min; inhibition, % at 12.5 µM; hit rate 40% among 6,200; AID 488912;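 active = mean inhibition across replicates above about 50%, limit read from the data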
SENP6 confirm = confirmation of human SENP6 protease inhibitors | shares compounds with SENP7 inh | recombinant SENP6, Z-RLRGG-aminoluciferin luminescence | inhibition, % at 12.5 µM | hit rate 58% among 6,200 | AID 488915
SENP7 conf = human SENP7 inhibition, confirmed | hit rate 69% among 6,200 | shares compounds with SENP7 inh | AID 488917 | recombinant SENP7, Z-RLRGG-aminoluciferin luminescence, 40 min | inhibition, % at 12.5 µM
Casp3 select = selectivity test for SENP inhibitors: human caspase-3 inhibition; purified caspase-3, Z-DEVD-aminoluciferin luminescence, 60 min; inhibition, % at 12.5 µM; AID 488918; hit rate 60% among 6,200; shares compounds with SENP7 inh;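 active = mean inhibition above about 50%, limit read from the data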
Luc interf = counter-screen for SENP inhibitors: luminescence interference. inhibition, % at 12.5 µM. hit rate 39% among 6,200. shares compounds with SENP7 inh. Pre-incubated SENP8/Z-RLRGG-aminoluciferin, luciferase luminescence interference;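 active = mean inhibition above about 50% when retested at one dose, limit read from the data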
A number is an active result; i = inactive; nt = no result shown.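 Rule for the calls, unless noted: active = mean inhibition above about 50% in the one-dose retest (limit read from the data); inactive = the rest.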

SMILES | UBC13 inh | SENP6 inh | SENP8 block-1 | SENP7 inh | Apaf-1 inh | SENP8 block-2 | SENP8 conf | SENP6 confirm | SENP7 conf | Casp3 select | Luc interf
CC1=NN(C(N)=S)C(=O)C1N=Nc1ccc([N+](=O)[O-])cc1 (centres undefined) | i | 89.8 | 87.3 | 88.7 | i | i | i | i | i | i | i
Cn1nccc1C(=O)Nc1ccc2c(c1)OCCO2 | i | 81 | 55 | 71 | i | i | 58 | 58 | 88 | 88 | 65
COc1cccc2sc(Nc3nnc(-c4ccc(F)cc4)o3)nc12 | i | 75.4 | i | i | i | i | i | i | 86.2 | 66.2 | i
COc1ccc2oc(C(=O)Nc3nnc(C)s3)c(C)c2c1 | i | i | i | 61.5 | i | i | i | i | i | i | i
COc1ccc(NC2=Nc3ccccc3CC2)cc1 | i | i | i | i | i | i | nt | nt | nt | nt | nt
CCSc1nnc(NC(=O)c2cccc(OCc3c(C)noc3C)c2)s1 | i | i | i | i | i | i | nt | nt | nt | nt | nt
CC1CN(C(=O)CCNC(=O)c2ccc(Br)cc2)CC(C)O1 (centres undefined) | i | i | i | i | i | i | nt | nt | nt | nt | nt
Clc1ccc(-c2nnc(NC3=NCCCCC3)o2)cc1 | i | 73 | 80 | 88 | i | i | i | i | 57 | i | i
COc1ccc(NC(=O)CN(C)C(=O)C2=NN(c3ccccc3)C(=O)CC2)cc1 | i | i | i | i | i | i | nt | nt | nt | nt | nt
O=C(COC(=O)c1cccnc1Cl)c1ccc(OC(F)F)cc1 | i | i | 71 | 86 | i | i | i | 77 | 97 | 89 | 78
CCCCN1C=CC(=C2C(=O)c3ccccc3C2=O)C=C1 | i | 92 | 89 | 78 | i | i | i | 92 | 100 | 95 | i
O=C(/C=C/c1ccccc1Cl)Nc1cccc(O)c1 | i | 97.8 | 93.9 | 95.9 | i | i | 96.1 | 97.0 | 101.6 | 90.7 | 96.4
Cc1ccc2oc(C(=O)Nc3nnc(C)s3)c(C)c2c1 | i | i | i | 58.5 | i | i | i | i | i | i | i
COc1ccc(C(=O)Nc2ccccc2C(=O)Nc2cccc(C)n2)cc1 | i | i | i | i | i | i | nt | nt | nt | nt | nt
CC(C)(C)OC(=O)CC(S(=O)(=O)c1ccccc1)S(=O)(=O)c1ccccc1 | nt | nt | nt | nt | nt | i | nt | nt | nt | nt | nt
Cc1cc(O)ccc1Nc1nc(-c2cccs2)cs1 | i | 70.4 | 69.9 | i | i | i | i | 94.7 | 100.5 | 78.4 | 94.2
CCCNC(=O)CCn1c(=S)oc2ccccc21 | i | 58 | i | i | i | i | i | i | i | i | i
O=C(c1ccccc1)c1cc2ccc(O)cc2oc1=O | i | 95 | 96 | 98 | i | i | 98 | 99 | 102 | 98 | 96
CC1=NN(C(N)=S)C(=O)C1N=Nc1ccc(F)cc1 (centres undefined) | i | 88.4 | 78.9 | 80.3 | i | i | i | i | i | 53.9 | i
CCN1/C(=C\c2ccc3cc(C)ccc3[n+]2CC)Sc2cc(C)c(C)cc21 | nt | nt | nt | nt | nt | i | nt | nt | nt | nt | nt
O=C(Nc1ccc(O)cc1C(=O)O)c1cccs1 | i | 50 | i | i | i | i | 52 | i | 82 | 79 | 61
CC(=O)Nc1ccc(-c2cn3c(n2)SCC3)cc1 | i | i | i | i | i | i | nt | nt | nt | nt | nt
COc1ccccc1Cc1nc(-c2ccc(Br)o2)no1 | i | i | i | i | i | i | nt | nt | nt | nt | nt
CC(C)(C)NC(=S)Nc1ccc(Br)cc1 | i | i | i | i | i | i | nt | nt | nt | nt | nt
CC(C)=CC(=O)Nc1ccc(OCc2ccccc2)cc1 | i | 73 | i | 58 | i | i | i | i | 76 | i | i
SMILES | UBC13 inh | SENP6 inh | SENP8 block-1 | SENP7 inh | Apaf-1 inh | SENP8 block-2 | SENP8 conf | SENP6 confirm | SENP7 conf | Casp3 select | Luc interf
CCOc1ccc(NC(=O)c2ccc(N)cc2)cc1 | i | i | i | i | i | i | nt | nt | nt | nt | nt
COc1ccc2[nH]c(C(=O)Nc3ccc(C)c(F)c3)cc2c1 | i | i | i | i | i | i | nt | nt | nt | nt | nt
Cc1ccccc1-c1nc(-c2ccc(NC(=O)c3cccs3)cc2)no1 | i | i | i | 51 | i | i | i | i | i | i | i
COc1cc(/C=C/C(=O)OCC(=O)NCC2CCCCC2)ccc1O | i | i | i | i | i | i | nt | nt | nt | nt | nt
COc1ccc(OCCSc2ccc(S(=O)(=O)N3CCCC3)cn2)cc1 | i | i | i | i | i | i | nt | nt | nt | nt | nt
O=C(Nc1ccccc1)c1ccc(-c2ccccc2)s1 | i | i | i | 83.9 | i | i | i | i | i | 67.2 | i
COc1ccc(C(=O)NC2CC(C)(C)NC(C)(C)C2)cc1S(=O)(=O)N1CCOCC1 | nt | nt | nt | nt | nt | i | nt | nt | nt | nt | nt
CC(OC(=O)CCc1nc2ccccc2c(=O)[nH]1)C(=O)c1ccc(C(C)(C)C)cc1 (centres undefined) | i | i | i | i | i | i | nt | nt | nt | nt | nt
O=C(Nc1ccc(F)cc1)C(=O)c1c(O)[nH]c2ccc([N+](=O)[O-])cc12 | i | 75 | 53 | i | i | i | 66 | 68 | 91 | 74 | i
C=C(C)CNC(=O)c1ccc2nc(Cc3ccc(OC)cc3)oc2c1 | i | i | i | 51 | i | i | i | i | 75 | 66 | i
O=C(COc1ccccc1Cl)Nc1ccc(Cl)cn1 | i | 74 | i | i | i | i | i | 61 | 86 | 60 | i
COc1ccc(C2=Nc3ccccc3OC2)cc1 | i | 71 | i | 56 | i | i | 98 | 99 | 102 | 95 | 90
CC(=O)Nc1ccc(/C=N/N2C(=O)NC(C)(c3ccc(OC(F)F)cc3)C2=O)cc1 (centres undefined) | i | i | i | i | i | i | nt | nt | nt | nt | nt
CCC1(CC)C(=O)C2=C3C1[C@H](C(=O)OC)CC(C(=O)OC)C[C@H]3[C@H]1C(=O)N(c3ccccc3)C(=O)[C@H]1[C@H]2C (some centres undefined) | i | i | i | i | i | i | nt | nt | nt | nt | nt
CC1(C)CC(=O)C(C(O)c2cccc([N+](=O)[O-])c2)C(C)(C)N1 (centres undefined) | i | i | i | i | i | i | nt | nt | nt | nt | nt
COc1ccccc1OCC(O)Cn1c(=N)n(Cc2ccccc2)c2ccccc21 (centres undefined) | i | i | i | i | i | i | nt | nt | nt | nt | nt
CCOc1c(Cl)cc(C(=O)Nc2ccccc2C(=O)O)cc1Cl | i | 60 | i | i | i | i | 59 | 57 | 72 | i | 68
O=C(Nc1ccc(Cl)c(Cl)c1)c1ccccc1 | i | 90 | 84 | 80 | i | i | i | 79 | 96 | 57 | i
Cc1nc(-c2coc3cc(OCC(=O)O)ccc3c2=O)cs1 | i | 64.6 | i | i | i | i | 56.7 | 53.9 | 86.2 | 88.0 | 63.3
COc1ccccc1NC(=S)NNC(=O)c1ccccc1Br | i | 75.3 | i | 70.6 | i | i | i | i | i | i | i
CC(C)NS(=O)(=O)c1ccc(NC(=O)C(C)OC(=O)CCCOc2ccccc2)cc1 (centres undefined) | i | i | i | i | i | i | nt | nt | nt | nt | nt
